Data: ChEMBL document CHEMBL4411287, “Discovery and optimization of a series of 3-substituted indazole derivatives as multi-target kinase inhibitors for the treatment of lung squamous cell carcinoma” (Eur J Med Chem, 2019)

Tested on: KG-1
Experiment: Antiproliferative activity against human KG1 cells after 72 hrs by CCK8 assay
Details: KG-1, 72 h

SMILES	IC50
Cc1ccc(C(=O)Nc2cccc(C(F)(F)F)c2)cc1-c1ccc2c(-c3cnn(C4CCOC4)c3)n[nH]c2c1 (stereo not drawn)	304 nM
Cc1ccc(C(=O)Nc2cccc(C(F)(F)F)c2)cc1-c1ccc2c(-c3cnn(CC(=O)N(C)C)c3)n[nH]c2c1	441 nM
Cc1ccc(C(=O)Nc2cccc(C(F)(F)F)c2)cc1-c1ccc2c(-c3ccc(N4CCC(N5CCOCC5)CC4)cc3)n[nH]c2c1	177 nM
Cc1ccc(C(=O)Nc2cccc(C(F)(F)F)c2)cc1-c1ccc2c(-c3cnn(C)c3)n[nH]c2c1	65.7 nM
CCn1cc(-c2n[nH]c3cc(-c4cc(C(=O)Nc5cccc(C(F)(F)F)c5)ccc4C)ccc23)cn1	257 nM
Cc1ccc(C(=O)Nc2cccc(C(F)(F)F)c2)cc1-c1ccc2c(-c3ccc(N4CCOCC4)cc3)n[nH]c2c1	561 nM
Cc1ccc(C(=O)Nc2cccc(C(F)(F)F)c2)cc1-c1ccc2c(-c3cnn(CC(C)O)c3)n[nH]c2c1 (stereo not drawn)	339 nM

Tested on: not listed separately
Experiment: MRT in ICR(CD-1) mouse at 10 mg/kg, po administered via gavage by triple quadrupole mass spectrometric analysis
Type: ADME, organism-based
Details: in vivo
Summary of the method: (§1)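 Dosed by gavage at 1 mg/mL in 1% Tween80/water to male ICR mice, 18-22 g, n=3. Blood taken at 0.25, 0.5, 1, 2, 4, 8 and 24 h. Plasma precipitated with methanol:acetonitrile (1:1) containing internal standard, then UPLC-MS/MS on a C18 column with an ammonium acetate/formic acid–acetonitrile gradient. Tmax read directly from the data; MRT calculated per animal from concentration–time curves.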

MRT	SMILES
3.26 h	Cc1ccc(C(=O)Nc2cccc(C(F)(F)F)c2)cc1-c1ccc2c(-c3cnn(C)c3)n[nH]c2c1
1.37 h	Cc1ccc(C(=O)Nc2cccc(C(F)(F)F)c2)cc1-c1ccc2c(-c3cnn(CC(C)O)c3)n[nH]c2c1 (stereo not drawn)

Target: T1, Discoidin domain-containing receptor 2 (Homo sapiens) (UniProt Q16832)
T1 sequence (whole entry): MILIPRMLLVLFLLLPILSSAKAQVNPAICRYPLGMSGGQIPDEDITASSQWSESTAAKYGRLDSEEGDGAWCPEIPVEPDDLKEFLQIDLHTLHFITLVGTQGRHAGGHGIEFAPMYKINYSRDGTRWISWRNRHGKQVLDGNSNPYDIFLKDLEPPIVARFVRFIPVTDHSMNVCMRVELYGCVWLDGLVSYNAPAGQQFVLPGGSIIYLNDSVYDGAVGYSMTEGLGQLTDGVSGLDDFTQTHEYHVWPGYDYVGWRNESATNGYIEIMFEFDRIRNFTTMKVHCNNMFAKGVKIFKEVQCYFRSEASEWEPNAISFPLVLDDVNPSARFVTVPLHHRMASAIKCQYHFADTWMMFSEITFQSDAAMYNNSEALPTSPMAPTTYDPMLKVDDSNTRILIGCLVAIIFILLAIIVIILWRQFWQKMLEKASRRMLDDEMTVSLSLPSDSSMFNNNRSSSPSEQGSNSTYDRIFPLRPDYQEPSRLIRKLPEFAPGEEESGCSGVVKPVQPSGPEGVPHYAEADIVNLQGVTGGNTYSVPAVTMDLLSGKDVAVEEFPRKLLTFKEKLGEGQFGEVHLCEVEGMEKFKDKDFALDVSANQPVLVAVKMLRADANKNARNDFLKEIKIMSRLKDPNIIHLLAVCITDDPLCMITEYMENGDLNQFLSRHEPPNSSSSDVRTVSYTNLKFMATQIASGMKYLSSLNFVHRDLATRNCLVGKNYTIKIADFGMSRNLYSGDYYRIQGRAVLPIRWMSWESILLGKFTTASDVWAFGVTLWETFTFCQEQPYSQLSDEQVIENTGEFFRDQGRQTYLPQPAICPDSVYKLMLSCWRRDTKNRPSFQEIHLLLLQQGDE
Experiment: Inhibition of DDR2 (unknown origin) at 1000 nM using poly (Glu, Tyr) 4:1 substrate after 60 mins by ELISA relative to control
Details: not given
Summary of the method: (§2)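 ELISA with purified recombinant DDR2 on poly(Glu,Tyr) 4:1 precoated at 20 µg/mL. 10 µM ATP in HEPES pH 7.4 buffer with MgCl2, MnCl2, Na3VO4 and DTT, 1% DMSO; 60 min at 37 °C. Phosphotyrosine detected by PY99 and HRP anti-mouse IgG with o-phenylenediamine at A490. Inhibition = 1−A490/A490control; two separate experiments.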

inhibition	SMILES
53.3%	O=C(Nc1cccc(-c2ccc3cn[nH]c3c2)c1)Nc1cccc(C(F)(F)F)c1
24.8%	Nc1n[nH]c2cc(-c3cccc(NC(=O)c4cccc(C(F)(F)F)c4)c3)ccc12
29.8%	Cn1ncc2ccc(-c3cccc(NC(=O)c4cccc(C(F)(F)F)c4)c3)cc21

Tested on: not listed separately
Experiment: Half life in ICR(CD-1) mouse at 10 mg/kg, po administered via gavage by triple quadrupole mass spectrometric analysis
Type: ADME, organism-based
Details: in vivo
Summary of the method: (§3)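 Oral gavage at 1 mg/mL in 1% Tween80/water to male ICR mice (18-22 g, n=3). Plasma sampled at 0.25, 0.5, 1, 2, 4, 8 and 24 h, protein precipitated with methanol:acetonitrile (1:1) containing internal standard, and quantified by UPLC-triple quadrupole MS. AUC and MRT were taken from per-animal time-concentration curves. Cmax is the maximum plasma level and Tmax the time to reach it.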

half-life	SMILES
165 min	Cc1ccc(C(=O)Nc2cccc(C(F)(F)F)c2)cc1-c1ccc2c(-c3cnn(C)c3)n[nH]c2c1
45 min	Cc1ccc(C(=O)Nc2cccc(C(F)(F)F)c2)cc1-c1ccc2c(-c3cnn(CC(C)O)c3)n[nH]c2c1 (stereo not drawn)

Tested on: NCI-H2286
Experiment: Antiproliferative activity against human NCI-H2286 cells after 72 hrs by CCK8 assay
Details: NCI-H2286, 72 h

IC50	SMILES
69.7 nM	Cc1ccc(C(=O)Nc2cccc(C(F)(F)F)c2)cc1-c1ccc2c(-c3cnn(C4CCOC4)c3)n[nH]c2c1 (stereo not drawn)
> 1000 nM	Cc1ccc(C(=O)Nc2cccc(C(F)(F)F)c2)cc1-c1ccc2c(-c3cnn(CC(=O)N(C)C)c3)n[nH]c2c1
24.3 nM	Cc1ccc(C(=O)Nc2cccc(C(F)(F)F)c2)cc1-c1ccc2c(-c3cnn(C)c3)n[nH]c2c1
19.8 nM	CCn1cc(-c2n[nH]c3cc(-c4cc(C(=O)Nc5cccc(C(F)(F)F)c5)ccc4C)ccc23)cn1
140 nM	Cc1ccc(C(=O)Nc2cccc(C(F)(F)F)c2)cc1-c1ccc2c(-c3ccc(N4CCOCC4)cc3)n[nH]c2c1
196 nM	Cc1ccc(C(=O)Nc2cccc(C(F)(F)F)c2)cc1-c1ccc2c(-c3cnn(CC(C)O)c3)n[nH]c2c1 (stereo not drawn)

Tested on: not listed separately
Experiment: Cmax in ICR(CD-1) mouse at 10 mg/kg, po administered via gavage by triple quadrupole mass spectrometric analysis
Type: ADME, organism-based
Set-up: dose 10 mg/kg, route oral
Details: in vivo
Summary of the method: as §3

Cmax	SMILES
890 ng/mL	Cc1ccc(C(=O)Nc2cccc(C(F)(F)F)c2)cc1-c1ccc2c(-c3cnn(C)c3)n[nH]c2c1
202 ng/mL	Cc1ccc(C(=O)Nc2cccc(C(F)(F)F)c2)cc1-c1ccc2c(-c3cnn(CC(C)O)c3)n[nH]c2c1 (stereo not drawn)

Tested on: not listed separately
Experiment: AUC (0 to t) in ICR(CD-1) mouse at 10 mg/kg, po administered via gavage by triple quadrupole mass spectrometric analysis
Type: ADME, organism-based
Details: in vivo
Summary of the method: as §3

AUC(0-t)	SMILES
3480 ng·h/mL	Cc1ccc(C(=O)Nc2cccc(C(F)(F)F)c2)cc1-c1ccc2c(-c3cnn(C)c3)n[nH]c2c1
324 ng·h/mL	Cc1ccc(C(=O)Nc2cccc(C(F)(F)F)c2)cc1-c1ccc2c(-c3cnn(CC(C)O)c3)n[nH]c2c1 (stereo not drawn)

Tested on: not listed separately
Experiment: AUC (0 to infinity) in ICR(CD-1) mouse at 10 mg/kg, po administered via gavage by triple quadrupole mass spectrometric analysis
Type: ADME, organism-based
Set-up: dose 10 mg/kg, route oral, time infinity
Details: in vivo
Summary of the method: as §3

AUC(0-inf)	SMILES
3480 ng·h/mL	Cc1ccc(C(=O)Nc2cccc(C(F)(F)F)c2)cc1-c1ccc2c(-c3cnn(C)c3)n[nH]c2c1
334 ng·h/mL	Cc1ccc(C(=O)Nc2cccc(C(F)(F)F)c2)cc1-c1ccc2c(-c3cnn(CC(C)O)c3)n[nH]c2c1 (stereo not drawn)

Target: T1, Discoidin domain-containing receptor 2 (Homo sapiens)
Experiment: Inhibition of DDR2 (unknown origin) at 100 nM using poly (Glu, Tyr) 4:1 substrate after 60 mins by ELISA relative to control
Details: not given
Summary of the method: as §2

inhibition	SMILES
20.1%	O=C(Nc1cccc(-c2ccc3cn[nH]c3c2)c1)Nc1cccc(C(F)(F)F)c1
22.8%	Nc1n[nH]c2cc(-c3cccc(NC(=O)c4cccc(C(F)(F)F)c4)c3)ccc12
7.6%	Cn1ncc2ccc(-c3cccc(NC(=O)c4cccc(C(F)(F)F)c4)c3)cc21

Tested on: not listed separately
Experiment: Tmax in ICR(CD-1) mouse at 10 mg/kg, po administered via gavage by triple quadrupole mass spectrometric analysis
Type: ADME, organism-based
Details: in vivo
Summary of the method: as §1

Tmax	SMILES
70.2 min	Cc1ccc(C(=O)Nc2cccc(C(F)(F)F)c2)cc1-c1ccc2c(-c3cnn(C)c3)n[nH]c2c1
15 min	Cc1ccc(C(=O)Nc2cccc(C(F)(F)F)c2)cc1-c1ccc2c(-c3cnn(CC(C)O)c3)n[nH]c2c1 (stereo not drawn)

Target: T2, Discoidin domain-containing receptor 2 (Homo sapiens, UniProt Q16832)
T2 sequence (Q16832 whole entry): T1 sequence (whole entry)
Experiment: Inhibition of DDR2 (unknown origin) using poly (Glu, Tyr) 4:1 substrate after 60 mins by ELISA
Details: not given

SMILES	IC50
Cc1ccc(C(=O)Nc2cccc(C(F)(F)F)c2)cc1-c1ccc2c(-c3ccc(N4CCC(N5CCOCC5)CC4)cc3)n[nH]c2c1	8.7 nM
Cc1ccc(C(=O)Nc2cccc(C(F)(F)F)c2)cc1-c1ccc2c(-c3ccc(N4CCOCC4)cc3)n[nH]c2c1	21.6 nM

Results, then the compound that gave them:

IC50	SMILES
6.2 nM	Cc1ccc(C(=O)Nc2cccc(C(F)(F)F)c2)cc1-c1ccc2c(-c3cnn(C4CCOC4)c3)n[nH]c2c1 (stereo not drawn)
4.4 nM	Cc1ccc(C(=O)Nc2cccc(C(F)(F)F)c2)cc1-c1ccc2c(-c3cnn(C)c3)n[nH]c2c1
3.7 nM	Cc1ccc(C(=O)Nc2cccc(C(F)(F)F)c2)cc1-c1ccc2c(-c3cnn(CC(C)O)c3)n[nH]c2c1 (stereo not drawn)
2.7 nM	Cc1ccc(C(=O)Nc2cccc(C(F)(F)F)c2)cc1-c1ccc2c(-c3cnn(CC(=O)N(C)C)c3)n[nH]c2c1
2.6 nM	CCn1cc(-c2n[nH]c3cc(-c4cc(C(=O)Nc5cccc(C(F)(F)F)c5)ccc4C)ccc23)cn1
